From ChEMBL document CHEMBL1949631, “Novel 3-phenylpiperidine-4-carboxamides as highly potent and orally long-acting neurokinin-1 receptor antagonists with reduced CYP3A induction” (Bioorg Med Chem, 2012)

What was measured:
Substance-P receptor = Substance-P receptor (Homo sapiens, UniProt P25103); assay: Displacement of [125I]BH-SP from tachykinin NK1 receptor in human IM9 cells after 30 mins by scintillation counting; assay type: cell-based, IM-9
In short: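 Receptor membranes from human IM-9 lymphoblasts (grown 3 days, homogenised, spun 40,000 g) in 50 mM Tris-HCl pH 7.4 with 0.02% BSA, protease inhibitors and 3 mM MnCl2. Incubated with [125I]BH-SP (final 130 pM) for 30 min at room temperature in 0.2 mL. Nonspecific binding defined with 2×10^-6 M SP. Read by rapid GF/C filtration (PEI-soaked filters), three washes, scintillation counting.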

Cavia porcellus [1] = assay: Inhibition of GR73632-induced increase in locomotor activity in po dosed Hartley guinea pig after 1 hr; assay type: functional; settings: read-out: ID50 (the source's name)
In short: (§1)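 Male Hartley guinea pigs, 6–8 per group, dosed orally with compound suspended in 0.5% methylcellulose (2 mL/kg), or vehicle, 0.75 h (1 h line) or 23.75 h (24 h line) before intracerebroventricular […] infusion. %inh. comes from locomotor counts corrected for the sham-infused group against the vehicle control. ID50 and 95% CI come from linear regression of the dose–response.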

[2] = (§2) Metabolic stability in human liver microsomes assessed as parent compound remaining at 1 uM after 15 to 30 mins by HPLC analysis; assay type: ADME, Microsome; settings: liver microsomes, read-out: Stability
In short: (§3)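 Compound at 1 μM incubated with human liver microsomes for 15 and 30 min under standard conditions. Remaining parent compound quantified by HPLC and expressed as μL/mg/min.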

Cavia porcellus [3] = assay: Inhibition of GR73632-induced increase in locomotor activity in po dosed Hartley guinea pig after 24 hrs; assay type: functional; settings: read-out: ID50 (the source's name); in short: as §1
Cavia porcellus [4] = assay: Inhibition of GR73632-induced increase in locomotor activity in Hartley guinea pig at 0.1 mg/kg, iv after 5 mins relative to control; assay type: functional
In short: (§4)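 Male Hartley guinea pigs, 6–8 per group. Compound or vehicle in DMA-PEG400 (1:1, v/v), 0.5 mL/kg, given intravenously just before intracerebroventricular infusion of the NK1 agonist […]. %inh. is taken from activity counts relative to vehicle-treated and sham-infused groups. Values are averages of 5–10 independent experiments.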

[5] = Mean residence time in monkey at 1 mg/kg, po; assay type: ADME, organism-based, Macaca mulatta; design: dose 1 mg/kg, route oral; settings: rhesus monkey, in vivo
In short: (§5)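 Single oral dose of 1 mg/kg. Blood concentration–time curve used to derive AUC, mean residence time and bioavailability.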

[6] = AUC (0 to 24 hrs) in rat at 1 mg/kg, po; assay type: ADME, organism-based; design: time < 24 hr, dose 1 mg/kg, route oral; settings: plasma; in short: as §5
[7] = target: T1, Nuclear receptor subfamily 1 group I member 2 (Homo sapiens, UniProt O75469); assay: Induction of human PXR-mediated CYP3A activity at 10 uM
T1 sequence (O75469 whole entry): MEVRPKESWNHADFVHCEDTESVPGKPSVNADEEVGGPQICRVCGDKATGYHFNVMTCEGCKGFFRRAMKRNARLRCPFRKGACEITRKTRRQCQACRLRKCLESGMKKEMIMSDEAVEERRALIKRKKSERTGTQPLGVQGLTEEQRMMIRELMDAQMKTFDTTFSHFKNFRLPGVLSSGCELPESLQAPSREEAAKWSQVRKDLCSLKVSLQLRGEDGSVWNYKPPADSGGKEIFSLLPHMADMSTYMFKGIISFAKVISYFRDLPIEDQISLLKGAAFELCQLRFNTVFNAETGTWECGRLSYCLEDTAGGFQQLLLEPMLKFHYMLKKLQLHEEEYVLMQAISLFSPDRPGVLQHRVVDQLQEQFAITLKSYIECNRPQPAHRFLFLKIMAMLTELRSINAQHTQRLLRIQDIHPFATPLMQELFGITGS

[8] = AUC (0 to 24 hrs) in monkey at 1 mg/kg, po; assay type: ADME, organism-based, Macaca mulatta; design: time < 24 hr, dose 1 mg/kg, route oral; settings: rhesus monkey, plasma; in short: as §5
[9] = Metabolic stability in dog microsomes; assay type: ADME, Canis lupus familiaris, Microsome
[10] = Oral bioavailability in monkey at 1 mg/kg; assay type: ADME, organism-based, Macaca mulatta; settings: rhesus monkey, in vivo; in short: as §5
[11] = Metabolic stability in rat microsomes; assay type: ADME, Microsome
[12] = Oral bioavailability in dog at 1 mg/kg; assay type: ADME, organism-based, Canis lupus familiaris; settings: in vivo; in short: as §5
[13] = Metabolic stability in monkey microsomes; assay type: ADME, Macaca mulatta, Microsome; settings: rhesus monkey
[14] = Oral bioavailability in rat at 1 mg/kg; assay type: ADME, organism-based; settings: in vivo; in short: as §5
[15] = AUC (0 to 24 hrs) in guinea pig at 1 mg/kg, po; assay type: ADME, organism-based, Cavia porcellus; design: time < 24 hr, dose 1 mg/kg, route oral; settings: plasma; in short: as §5
[16] = Oral bioavailability in guinea pig at 1 mg/kg; assay type: ADME, organism-based, Cavia porcellus; settings: in vivo; in short: as §5
[17] = AUC (0 to 24 hrs) in dog at 1 mg/kg, po; assay type: ADME, organism-based, Canis lupus familiaris; design: time < 24 hr, dose 1 mg/kg, route oral; settings: plasma; in short: as §5
[18] = Mean residence time in rat at 1 mg/kg, po; assay type: ADME, organism-based; design: dose 1 mg/kg, route oral; settings: in vivo; in short: as §5
[19] = Metabolic stability in guinea pig microsomes; assay type: ADME, Cavia porcellus, Microsome
[20] = Mean residence time in dog at 1 mg/kg, po; assay type: ADME, organism-based, Canis lupus familiaris; design: dose 1 mg/kg, route oral; settings: in vivo; in short: as §5
[21] = Mean residence time in guinea pig at 1 mg/kg, po; assay type: ADME, organism-based, Cavia porcellus; design: dose 1 mg/kg, route oral; settings: in vivo; in short: as §5
Cavia porcellus [22] = assay: Inhibition of GR73632-induced increase in locomotor activity in Hartley guinea pig at 0.3 mg/kg, iv after 5 mins relative to control; assay type: functional; in short: as §4
Liver microsomes = assay: as §2; assay type: ADME, Microsome; settings: microsomes, 1 µM; in short: as §3

Substance-P receptor, sequence (P25103 whole entry): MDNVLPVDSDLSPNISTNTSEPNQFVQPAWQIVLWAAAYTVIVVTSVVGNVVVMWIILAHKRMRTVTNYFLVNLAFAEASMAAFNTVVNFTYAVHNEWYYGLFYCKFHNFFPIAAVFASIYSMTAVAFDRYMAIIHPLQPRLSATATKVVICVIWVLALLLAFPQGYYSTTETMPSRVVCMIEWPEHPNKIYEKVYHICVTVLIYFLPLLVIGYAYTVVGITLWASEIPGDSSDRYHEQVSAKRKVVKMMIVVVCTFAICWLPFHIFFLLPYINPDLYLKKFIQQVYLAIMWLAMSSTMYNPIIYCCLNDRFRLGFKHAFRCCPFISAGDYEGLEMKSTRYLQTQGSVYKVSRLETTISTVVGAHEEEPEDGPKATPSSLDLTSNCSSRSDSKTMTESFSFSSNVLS

CC(=O)N1CCC(C(=O)N2CCC(C(=O)N(C)Cc3cc(C(F)(F)F)cc(C(F)(F)F)c3)=C(c3ccccc3)C2)CC1
IC50 (Substance-P receptor): 0.17 nM

Cc1cc(F)ccc1[C@H]1CN(C(=O)C(N)=O)CC[C@@H]1C(=O)N(C)Cc1cc(C(F)(F)F)cc(C(F)(F)F)c1
ED50 (Cavia porcellus [1]): 0.14 mg/kg
microsomal CLint at 1 µM [2]: 30 µL/min/mg
ED50 (Cavia porcellus [3]): 0.72 mg/kg
inhibition in vivo at 0.1 mg/kg (Cavia porcellus [4]): 88.8%
IC50 (Substance-P receptor): 0.02 nM

Cc1cc(F)ccc1[C@@H]1CN(C(=O)C(N)=O)CC[C@H]1C(=O)N(C)Cc1cc(C(F)(F)F)cc(C(F)(F)F)c1
IC50 (Substance-P receptor): > 100 nM

Cc1cc(F)ccc1[C@H]1CN(C(=O)C(N)=O)CC[C@@H]1C(=O)N(C)[C@@H](C)c1cc(C(F)(F)F)cc(C(F)(F)F)c1
MRT [5]: 6.4 h
AUC(0-t) at 24 h [6]: 521 ng·h/mL
Activity [7]: 3%
AUC(0-t) at 24 h [8]: 1040 ng·h/mL
Stability [9]: 0 µL/min/mg
bioavailability [10]: 38%
Stability [11]: 13 µL/min/mg
ED50 (Cavia porcellus [1]): 0.1 mg/kg
bioavailability [12]: 40%
Stability [13]: 14 µL/min/mg
bioavailability [14]: 29%
AUC(0-t) at 24 h [15]: 1080 ng·h/mL
bioavailability [16]: 83%
microsomal CLint at 1 µM [2]: 2 µL/min/mg
AUC(0-t) at 24 h [17]: 2150 ng·h/mL
ED50 (Cavia porcellus [3]): 0.57 mg/kg
MRT [18]: 4.5 h
inhibition in vivo at 0.1 mg/kg (Cavia porcellus [4]): 78.9%
Stability [19]: 3 µL/min/mg
MRT [20]: 6.5 h
MRT [21]: 7.5 h

Cc1cc(F)ccc1[C@H]1CN(C(=O)C(N)=O)CC[C@@H]1C(=O)N(C)[C@H](C)c1cc(C(F)(F)F)cc(C(F)(F)F)c1
microsomal CLint at 1 µM [2]: 57 µL/min/mg
inhibition in vivo at 0.1 mg/kg (Cavia porcellus [4]): 43.1%
IC50 (Substance-P receptor): 0.2 nM

CN(Cc1cc(C(F)(F)F)cc(C(F)(F)F)c1)C(=O)[C@@H]1CCNC[C@H]1c1ccccc1 (racemic)
IC50 (Substance-P receptor): 2.6 nM

CC(=O)N1CC[C@@H](C(=O)N(C)Cc2cc(C(F)(F)F)cc(C(F)(F)F)c2)[C@H](c2ccccc2)C1 (racemic)
IC50 (Substance-P receptor): 2.6 nM

CC(=O)N1CC[C@H](C(=O)N(C)Cc2cc(C(F)(F)F)cc(C(F)(F)F)c2)[C@H](c2ccccc2)C1 (racemic)
IC50 (Substance-P receptor): 3.2 nM

CC(=O)NCC(=O)N1CC[C@@H](C(=O)N(C)Cc2cc(C(F)(F)F)cc(C(F)(F)F)c2)[C@H](c2ccccc2)C1 (racemic)
IC50 (Substance-P receptor): 12 nM

CC(=O)N1CCC(C(=O)N2CC[C@@H](C(=O)N(C)Cc3cc(C(F)(F)F)cc(C(F)(F)F)c3)[C@H](c3ccccc3)C2)CC1 (racemic)
inhibition in vivo at 0.3 mg/kg (Cavia porcellus [22]): 72.1%

CC(=O)N1CCC(C(=O)N2CC[C@@H](C(=O)NCc3cc(C(F)(F)F)cc(C(F)(F)F)c3)[C@H](c3ccccc3)C2)CC1 (racemic)
IC50 (Substance-P receptor): 2.7 nM

CC(=O)N1CCC(C(=O)N2CC[C@H](C(=O)N(C)Cc3cc(C(F)(F)F)cc(C(F)(F)F)c3)[C@@H](c3ccc(C)cc3)C2)CC1 (racemic)
IC50 (Substance-P receptor): 0.18 nM

CC(=O)N1CCC(C(=O)N2CC[C@H](C(=O)N(C)Cc3cc(C(F)(F)F)cc(C(F)(F)F)c3)[C@@H](c3cccc(C)c3)C2)CC1 (racemic)
IC50 (Substance-P receptor): 0.14 nM

CC(=O)N1CCC(C(=O)N2CC[C@H](C(=O)N(C)Cc3cc(C(F)(F)F)cc(C(F)(F)F)c3)[C@@H](c3ccccc3C)C2)CC1 (racemic)
inhibition in vivo at 0.3 mg/kg (Cavia porcellus [22]): 60.1%
IC50 (Substance-P receptor): 0.032 nM

CCc1ccccc1[C@H]1CN(C(=O)C2CCN(C(C)=O)CC2)CC[C@@H]1C(=O)N(C)Cc1cc(C(F)(F)F)cc(C(F)(F)F)c1 (racemic)
IC50 (Substance-P receptor): 0.064 nM

CC(=O)N1CCC(C(=O)N2CC[C@H](C(=O)N(C)Cc3cc(C(F)(F)F)cc(C(F)(F)F)c3)[C@@H](c3ccccc3C(C)C)C2)CC1 (racemic)
IC50 (Substance-P receptor): 0.21 nM

CC(=O)N1CCC(C(=O)N2CC[C@H](C(=O)N(C)Cc3cc(C(F)(F)F)cc(C(F)(F)F)c3)[C@@H](c3ccc(F)cc3)C2)CC1 (racemic)
inhibition in vivo at 0.3 mg/kg (Cavia porcellus [22]): 41.4%
IC50 (Substance-P receptor): 0.052 nM

CC(=O)N1CCC(C(=O)N2CC[C@H](C(=O)N(C)Cc3cc(C(F)(F)F)cc(C(F)(F)F)c3)[C@@H](c3ccc(F)cc3C)C2)CC1 (racemic)
Activity [7]: 2%
microsomal CLint at 1 µM [2]: 111 µL/min/mg
inhibition in vivo at 0.3 mg/kg (Cavia porcellus [22]): 105%
IC50 (Substance-P receptor): 0.047 nM

CC(=O)NCC(=O)N1CC[C@H](C(=O)N(C)Cc2cc(C(F)(F)F)cc(C(F)(F)F)c2)[C@@H](c2ccc(F)cc2C)C1 (racemic)
microsomal CLint at 1 µM [2]: 59 µL/min/mg
inhibition in vivo at 0.3 mg/kg (Cavia porcellus [22]): 48.9%
IC50 (Substance-P receptor): 0.043 nM

CNC(=O)N1CC[C@H](C(=O)N(C)Cc2cc(C(F)(F)F)cc(C(F)(F)F)c2)[C@@H](c2ccc(F)cc2C)C1 (racemic)
microsomal CLint at 1 µM [2]: 199 µL/min/mg
inhibition in vivo at 0.3 mg/kg (Cavia porcellus [22]): 80%
IC50 (Substance-P receptor): 0.048 nM

Cc1cc(F)ccc1[C@H]1CN(C(N)=O)CC[C@@H]1C(=O)N(C)Cc1cc(C(F)(F)F)cc(C(F)(F)F)c1 (racemic)
microsomal CLint at 1 µM [2]: 112 µL/min/mg
inhibition in vivo at 0.3 mg/kg (Cavia porcellus [22]): 80.3%
IC50 (Substance-P receptor): 0.035 nM

CONC(=O)N1CC[C@H](C(=O)N(C)Cc2cc(C(F)(F)F)cc(C(F)(F)F)c2)[C@@H](c2ccc(F)cc2C)C1 (racemic)
inhibition in vivo at 0.1 mg/kg (Cavia porcellus [4]): -23.9%
IC50 (Substance-P receptor): 0.073 nM

CNC(=O)C(=O)N1CC[C@H](C(=O)N(C)Cc2cc(C(F)(F)F)cc(C(F)(F)F)c2)[C@@H](c2ccc(F)cc2C)C1 (racemic)
microsomal CLint at 1 µM [2]: 115 µL/min/mg
inhibition in vivo at 0.3 mg/kg (Cavia porcellus [22]): 51.5%
IC50 (Substance-P receptor): 0.11 nM

Cc1cc(F)ccc1[C@H]1CN(C(=O)C(N)=O)CC[C@@H]1C(=O)N(C)Cc1cc(C(F)(F)F)cc(C(F)(F)F)c1 (racemic)
Stability (Liver microsomes): 40 µL/min/mg
inhibition in vivo at 0.3 mg/kg (Cavia porcellus [22]): 86.7%
IC50 (Substance-P receptor): 0.052 nM

Cc1cc(F)ccc1[C@H]1CN(C(=O)C(=O)NO)CC[C@@H]1C(=O)N(C)Cc1cc(C(F)(F)F)cc(C(F)(F)F)c1 (racemic)
microsomal CLint at 1 µM [2]: 2 µL/min/mg
inhibition in vivo at 0.1 mg/kg (Cavia porcellus [4]): -15.5%
IC50 (Substance-P receptor): 0.046 nM

CN(Cc1cc(C(F)(F)F)cc(C(F)(F)F)c1)C(=O)[C@H]1CCNC[C@H]1c1ccccc1 (relative stereo)
IC50 (Substance-P receptor): 5.6 nM
